Reference: ChEMBL document CHEMBL2069203, “Cytotoxic and antibacterial beilschmiedic acids from a Gabonese species of Beilschmiedia” (J Nat Prod, 2012)
Values after ≈ are worked out from the molar mass of the structure shown. Active and inactive are the calls of the source.

Key:
NCI-H460 [1] = assay: Cytotoxicity against human NCI-H460 cells incubated for 72 hrs by MTT assay; type: functional, cell-based
How it was run: (§1)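 Cells kept in RPMI-1640 with 10% FBS plus L-glutamine and HEPES, seeded at 5 × 10^2 to 5 × 10^4 cells/well and left to adhere overnight. Medium was replaced with DMSO stock diluted in medium at eight concentrations, 2−5 wells each. Camptothecin and vehicle served as controls. After 72 h at 37 °C, 5% CO2, viable cells were read by CellTiter 96 AQueous. IC50 came from dose−response curves.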

Staphylococcus aureus = assay: Antimicrobial activity against methicillin-resistant Staphylococcus aureus isolate 108 incubated for 24 hrs by broth microdilution method; type: functional
How it was run: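 CLSI broth microdilution on clinical MRSA isolate 108. Overnight trypticase soy broth culture diluted 1:100 in cation-adjusted Mueller-Hinton broth, grown at 37 °C to OD600 0.2, diluted 1:100 again to give 10^6 cfu/mL. Compound in DMSO diluted in medium, tested across a concentration series, 3-6 wells each. Vancomycin positive control. Incubated 24 h at 37 °C. MIC = lowest concentration preventing visible growth.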

PC-3 = assay: Cytotoxicity against human PC3 cells incubated for 72 hrs by MTT assay; type: functional, cell-based; how it was run: as §1
M14 = assay: Cytotoxicity against human M14 cells incubated for 72 hrs by MTT assay; type: functional, cell-based; how it was run: as §1
NCI-H460 [2] = assay: Induction of membrane disruption in human NCI-H460 cells at 20 uM by LDH release assay; type: functional, cell-based
How it was run: (§2)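 NCI-H460 cells were plated at 1 × 10^4 cells/well in RPMI-1640 with 10% fetal calf serum and attached overnight. Compound or DMSO vehicle was added and incubated 24 or 72 h. Supernatant LDH was measured with the CytoTox 96 kit, absorbance at 490 nm, with kit lysis solution as positive control.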

NCI-H460 [3] = assay: Induction of membrane disruption in human NCI-H460 cells at 3 yo 5 fold cytotoxic IC50 level by LDH release assay; type: functional, cell-based; how it was run: as §2
NCI-H460 [4] = assay: Induction of apoptosis in human NCI-H460 cells assessed as caspase 3/7 activation at 26.1uM; type: functional, cell-based
How it was run: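 NCI-H460 cells were plated at 1 × 10^4 cells/well in RPMI-1640 with 10% fetal calf serum and attached overnight. Compound or DMSO vehicle was added and incubated 24 or 72 h. Caspase 3/7 activity was read by Caspase-Glo 3/7 luminescence, with camptothecin 10 μg/mL as positive control. A result counted as active when caspase exceeded background plus two SD of the negative control without LDH release.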

[5] = Homo sapiens, NCI-H460, 72 h, read-out: IC50

SMILES | IC50 (NCI-H460 [1]; [5]) [µM] | MIC (Staphylococcus aureus; isolate 108, 24 h) [µg/mL] | Activity (PC-3) | Activity (M14) | Activity (NCI-H460 [2]) | IC50 (NCI-H460 [1]; nci-h460) | MIC (Staphylococcus aureus) | Activity (NCI-H460 [3]) | Activity (NCI-H460 [4])
O=C(O)C1=C[C@@H](O)[C@@H]2C[C@H]3[C@H](CCCC4C=CC(c5ccccc5)OO4)[C@H]4C=C[C@@H]1[C@@H]2[C@H]43 (stereo not given in full) [BEILSCHMIEDIC ACID N] | 19 | 13 (≈ 29.9 µM) | inactive | inactive |  |  |  |  | 
O=C(O)C1=C[C@@H](O)[C@@H]2C[C@H]3[C@H](CCC/C=C/C=C/c4ccccc4)[C@H]4C=C[C@@H]1[C@@H]2[C@H]43 |  |  | inactive | inactive | inactive | Not Active | inactive |  | 
O=C(O)C1=C[C@@H](O)[C@@H]2C[C@H]3[C@H](CCCc4ccc(-c5ccccc5)o4)[C@H]4C=C[C@@H]1[C@@H]2[C@H]43 [BEILSCHMIEDIC ACID O] |  | 13 (≈ 31.2 µM) | inactive | inactive | inactive | Not Active |  |  | 
CCCCCCCC[C@@H]1[C@H]2C=C[C@H]3C(C(=O)O)=C[C@@H](O)[C@@H]4C[C@@H]1[C@@H]2[C@H]43 [BEILSCHMIEDIC ACID C] |  |  | inactive | inactive | inactive | Not Active | inactive |  | 
CCCCCCCC[C@@H]1[C@H]2C=C[C@H]3C(C(=O)O)=C[C@H](O)[C@@H]4C[C@@H]1[C@@H]2[C@H]43 [BEILSCHMIEDIC ACID A] | 6.1 | 10 (≈ 29 µM) | inactive | inactive |  |  |  |  | 
O=C(O)C1=C[C@@H](O)[C@@H]2C[C@H]3[C@H](CCC/C=C\C=C\c4ccccc4)[C@H]4C=C[C@@H]1[C@@H]2[C@H]43 [BEILSCHMIEDIC ACID M] | 8.7 | 12 (≈ 29.8 µM) | inactive | inactive |  |  |  | inactive | Active
O=C(O)C1=C[C@@H](O)[C@@H]2C[C@H]3[C@H](CCCCCc4ccccc4)[C@H]4C=C[C@@H]1[C@@H]2[C@H]43 [BEILSCHMIEDIC ACID K] | 5.9 | 11 (≈ 29.1 µM) | inactive | inactive |  |  |  | inactive | 
O=C(O)C1=C[C@H](O)[C@@H]2C[C@H]3[C@H](CCC/C=C/C=C/c4ccccc4)[C@H]4C=C[C@@H]1[C@@H]2[C@H]43 [BEILSCHMIEDIC ACID I] | 5.5 | 12 (≈ 29.8 µM) | inactive | inactive |  |  |  | inactive | 
O=C(O)C1=C[C@@H](O)[C@@H]2C[C@H]3[C@H](C/C=C/C=C/c4ccccc4)[C@H]4C=C[C@@H]1[C@@H]2[C@H]43 [BEILSCHMIEDIC ACID L] | 4.4 | 11 (≈ 29.4 µM) | inactive | inactive |  |  |  | inactive | 
CC[C@@]1(O)C(=O)OCc2c1cc1n(c2=O)Cc2cc3ccccc3nc2-1 [CAMPTOTHECIN] | 0.003 |  |  |  |  |  |  |  | 
